Assay results from different studies.
Lines come from different studies, so protocols differ.
Target: Serine/threonine-protein kinase Sgk1 (SGK1, Homo sapiens, UniProt O00141)
Sequence (O00141 1-431, as in one of the studies): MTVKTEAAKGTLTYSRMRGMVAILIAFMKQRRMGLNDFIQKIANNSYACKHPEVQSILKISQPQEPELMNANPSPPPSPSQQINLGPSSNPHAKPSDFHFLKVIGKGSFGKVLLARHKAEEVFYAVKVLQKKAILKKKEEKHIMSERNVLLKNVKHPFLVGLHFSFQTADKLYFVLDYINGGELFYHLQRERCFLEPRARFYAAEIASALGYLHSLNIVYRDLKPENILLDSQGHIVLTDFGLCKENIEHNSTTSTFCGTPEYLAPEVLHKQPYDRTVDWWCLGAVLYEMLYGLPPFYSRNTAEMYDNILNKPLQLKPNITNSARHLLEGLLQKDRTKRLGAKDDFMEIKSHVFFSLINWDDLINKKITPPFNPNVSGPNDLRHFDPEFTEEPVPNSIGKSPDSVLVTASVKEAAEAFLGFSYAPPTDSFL

| SMILES | read-out | method | concentration | remaining binding [%] |
| --- | --- | --- | --- | --- |
| c1cncc(-c2cccc(Nc3nccc(NC4CCCCC4)n3)c2)c1 | binding | competition with immobilised ligand | 10 µM | 92 |
| CNC(=O)[C@@H]1CC[C@@H](n2c(-c3ccc4cnccc4c3)nc3ccc(C(=O)NCc4cccc(C(N)=O)c4)cc32)C1 | binding | competition with immobilised ligand | 1 µM | 94 |
| Cc1cnc(Nc2ccc(C(=O)N3CCC(N4CCCC4)CC3)cc2)nc1-c1cc2ccccc2s1 | binding | competition with immobilised ligand | 1 µM | 0.2 |
| O=C(NCC1CCOCC1)c1n[nH]cc1NC(=O)c1c(F)cccc1F | binding | competition with immobilised ligand | 1 µM | 89 |
| O=C(N[C@H]1CCCCC/C=C\C2C[C@@]2(C(=O)O)NC(=O)[C@@H]2C[C@@H](Oc3ccncc3)CN2C1=O)OC1CCCC1 (stereo partly shown) | binding | competition with immobilised ligand | 1 µM | 100 |
| O=C(NCCCN1CCOCC1)c1ccc(Nc2ncc(Cl)c(-c3ccc(Cl)s3)n2)cc1 | binding | competition with immobilised ligand | 1 µM | 5.8 |
| CS(=O)(=O)c1cc(C2(NC(=O)c3cncc4c3cnn4-c3ccc(F)cc3)CC2)ccn1 | cell-free assay | competition with immobilised ligand | 1 µM | 97 |
| C[C@H]1CCN(c2nccc(-c3cnn4ncccc34)n2)C1 | binding | – | 1 µM | 68 |
| CCCCN(CCCC)C(=O)CN1C[C@@H](c2cc(OC)c3c(c2)OCO3)[C@H](C(=O)O)[C@H]1CC(C)(C)CCC | cell-free assay | competition with immobilised ligand | 1 µM | 77.6 |
| FC(F)(F)Oc1cccc(-c2cnc3ccc(-c4ccncc4)nn23)c1 | binding | competition with immobilised ligand | 5 µM | 75 |
| Cc1cnn2ncc(-c3ccnc(N(C)C)n3)c2c1 | binding | – | 1 µM | 73 |
| CC(=O)N1CCC(c2ccc(C(=O)NC3=NCCN3)cc2C(F)(F)F)CC1 | cell-free assay | competition with immobilised ligand | 1 µM | 100 |
| N[C@@H]1CCN(c2nccc(-c3cnn4ncccc34)n2)C1 | binding | – | 1 µM | 100 |
| O=C(NCc1ncc(C(F)(F)F)cc1Cl)c1ccc2c(c1)C1(CCS(=O)(=O)CC1)[C@@H](C1CC1)N2S(=O)(=O)c1ccc(F)cc1 | cell-free assay | competition with immobilised ligand | 1 µM | 77 |
| CC1CCCN1c1nccc(-c2cnn3ncccc23)n1 (stereo not shown) | binding | – | 1 µM | 86 |
| C[C@@H](c1ccc(-n2cnc3c(N)ncnc32)cc1)N1CCc2nn(C)c(Cc3ccccc3)c2C1=O | binding | competition with immobilised ligand | 0.1 µM | 61 |
| Cc1cc(NC(=O)c2cccc(S(F)(F)(F)(F)F)c2)cc(-n2ccn3nc(-c4cccnc4)cc23)c1 | cell-free assay | competition with immobilised ligand | 1 µM | 81.3 |
| CN(c1nccc(-c2cnn3ncccc23)n1)C1CC1 | binding | – | 1 µM | 100 |
| COc1cnc(Nc2cccc(S(N)(=O)=O)c2)nc1N1CCN(c2ccccc2)CC1 | binding | competition with immobilised ligand | 1 µM | 76 |
| COc1ccnn2ncc(-c3ccnc(N(C)C)n3)c12 | binding | – | 1 µM | 80 |
| CC1=C(C#N)[C@@H](c2ccc3[nH]nc(C)c3c2)C(C#N)=C(c2ccc(Cl)cc2)N1 | cell-free assay | competition with immobilised ligand | 1 µM | 100 |
| O=C(c1ccc(Nc2ncc(Cl)c(-c3ccc(Cl)s3)n2)cc1)N1CCC(N2CCCC2)CC1 | binding | competition with immobilised ligand | 1 µM | 0.1 |
